Results reported in ChEMBL document CHEMBL3407460, “Synthesis of novel thiazole-based 8,9-dihydro-7H-pyrimido[4,5-b][1,4]diazepines as potential antitumor and antifungal agents” (2015).

Columns and labels:
Type in all cases: functional
CCRF-CEM = experiment: Antitumor activity against human CCRF-CEM cells after 48 hrs by Sulforhodamine B assay; settings: for CC50: read-out: LC50 (the source's name)
Summary of the method: (§1)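 NCI 60-cell-line screen. Secondary five-dose test at 100, 10, 1.0, 0.1 and 0.01 µM with continuous drug exposure for 48 h. Cell growth was estimated by sulforhodamine B protein staining. […] LC50 was also reported.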

HL-60(TB) = experiment: Antitumor activity against human HL-60(TB) cells after 48 hrs by Sulforhodamine B assay; settings: HL-60, 48 h; for CC50: read-out: LC50 (the source's name); summary of the method: as §1
[1] = Antitumor activity against human HOP92 cells after 48 hrs by Sulforhodamine B assay; settings: HOP-92, 48 h; for CC50: read-out: LC50 (the source's name); summary of the method: as §1
NCI-H522 = experiment: Antitumor activity against human NCI-H522 cells after 48 hrs by Sulforhodamine B assay; settings: NCI-H522, 48 h; for CC50: read-out: LC50 (the source's name); summary of the method: as §1
[2] = Antitumor activity against human HCC2998 cells after 48 hrs by Sulforhodamine B assay; settings: HCC 2998, 48 h; for CC50: read-out: LC50 (the source's name); summary of the method: as §1
SNB-19 = experiment: Antitumor activity against human SNB19 cells after 48 hrs by Sulforhodamine B assay; settings: SNB-19, 48 h; summary of the method: as §1
[3] = Antitumor activity against human UACC257 cells after 48 hrs by Sulforhodamine B assay; settings: UACC-257, 48 h; for CC50: read-out: LC50 (the source's name); summary of the method: as §1
[4] = Antitumor activity against human PC3 cells after 48 hrs by Sulforhodamine B assay; settings: PC-3, 48 h; for CC50: read-out: LC50 (the source's name); summary of the method: as §1

Compound | GI50 (CCRF-CEM) [µM] | CC50 (CCRF-CEM) [µM] | GI50 (HL-60(TB)) [µM] | CC50 (HL-60(TB)) [µM] | GI50 [1] [µM] | CC50 [1] [µM] | GI50 (NCI-H522) [µM] | CC50 (NCI-H522) [µM] | GI50 [2] [µM] | CC50 [2] [µM] | GI50 (SNB-19) [µM] | LC50 (SNB-19) [µM] | GI50 [3] [µM] | CC50 [3] [µM] | GI50 [4] [µM] | CC50 [4] [µM]
Nc1ncnc2c1N=C(c1ccc3c(c1)OCO3)CC(c1sc(Cl)nc1Cl)N2 (configuration not stated) | 3.02 | > 100 | 36.1 | > 100 | 4.25 | 77.5 | 2.51 | 55.3 | 6.11 | 48.8 | 4.83 | > 100 | 14.6 | > 100 | 5.15 | > 100
Cc1ccc(C2=Nc3c(N)ncnc3NC(c3sc(Cl)nc3Cl)C2)cc1 (configuration not stated) | 3.21 | > 100 | 2.04 | > 100 | 3.72 | 45.4 | 4.05 | 42.1 | 10.3 | 46.8 | 5.51 | 47.2 | 6.76 | 48.6 | 5.89 | 73.1
